What was measured:
Canis familiaris [1] = test: Antisecretory activity was evaluated in adult mongrel dog after iv administration at 5 mg/kg of dose, expressed as reduction of gastric output; format: functional, Canis lupus familiaris, Stomach
How it was run: (§1)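 Conscious mongrel dogs with surgical Heidenhain pouches. Histamine was infused iv at 0.4 (μg/kg)/min, giving 50–60% of maximal acid output. The test agent was given iv or orally by gavage 1 h into the infusion. Acid output (volume × titrated acid) was collected in 30-min fractions and summed over 3 h, then compared with control runs in the same dog. Usually a single dog per compound.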

Canis familiaris [2] = test: Antisecretory activity was evaluated in adult mongrel dog after po administration at 8 mg/kg of dose, expressed as reduction of gastric output; format: functional, Canis lupus familiaris, Stomach; how it was run: as §1
Rattus norvegicus [3] = test: Antisecretory activity was evaluated in pylorus ligated rat after ip administration at 40 mg/kg of dose, expressed as reduction of gastric output; settings: route intraperitoneal
Canis familiaris [4] = test: Compound was measured for percentage reduction in food stimulated canine gastric acid secretion after iv administration at 5 mg/kg dosage; format: functional, Canis lupus familiaris, Stomach
How it was run: (§2)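 Heidenhain pouch dogs given the test agent (iv or oral) together with a meal of 250 g ground cooked beef hearts. Acid output was collected and expressed as percent reduction relative to control studies in the same animal; n per entry as reported.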

Canis familiaris [5] = test: Compound was measured for percentage reduction in food stimulated canine gastric acid secretion after po administration at 8 mg/kg dosage; format: functional, Canis lupus familiaris, Stomach; how it was run: as §2
Canis familiaris [6] = test: Compound was measured for percentage reduction in insulin hypoglycemia stimulated canine gastric acid secretion after iv administration at 5 mg/kg dosage; format: functional, Canis lupus familiaris, Stomach
How it was run: (§3)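 Dogs with simple gastric fistulas. The test agent (iv or oral) was given at the time of regular insulin injection. Gastric collections were made for 3 h, and percent reduction of acid output was calculated against control studies in the same animals; n per entry as reported.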

Canis familiaris [7] = test: Compound was measured for percentage reduction in insulin hypoglycemia stimulated canine gastric acid secretion after po administration at 8 mg/kg dosage; format: functional, Canis lupus familiaris, Stomach; how it was run: as §3
Canis familiaris [8] = test: Compound was measured for percentage reduction in dimaprit stimulated canine gastric acid secretion after iv administration at 5 mg/kg dosage; format: functional, Canis lupus familiaris, Stomach
How it was run: (§4)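 Heidenhain pouch dogs. Acid output was summed over 3 h after dosing and expressed as percent reduction relative to control studies in the same animal; n per entry as reported.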

Rattus norvegicus [9] = test: Compound was measured for percentage inhibition of aspirin-induced ulcers at 10 mg/kg after po administration; format: functional
How it was run: (§5)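 Rats fasted 24 h received the test agent orally in 0.4% methylcellulose-saline, then 1 h later 100 mg/kg aspirin orally. Stomachs were removed 4 h after aspirin and opened along the greater curvature, and ulcers were counted under a 2× magnifier. Inhibition was based on mean lesion number vs controls. Eight rats per compound; Student's t test.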

Rattus norvegicus [10] = test: Compound was measured for percentage inhibition of aspirin-induced ulcers at 30 mg/kg after po administration; format: functional; how it was run: as §5
Rattus norvegicus [11] = test: Compound was measured for percentage inhibition of aspirin-induced ulcers at 3 mg/kg after po administration; format: functional; how it was run: as §5
Rattus norvegicus [12] = test: Compound was measured for percentage inhibition of aspirin-induced ulcers at 20 mg/kg after po administration; format: functional; how it was run: as §5
Canis familiaris [13] = test: Compound was measured for percentage reduction in dimaprit stimulated canine gastric acid secretion after po administration at 8 mg/kg dosage; format: functional, Canis lupus familiaris, Stomach; how it was run: as §4
Canis familiaris [14] = test: Compound was measured for percentage reduction in food stimulated canine gastric acid secretion after iv administration at 5 mg/kg dosag; format: functional, Canis lupus familiaris, Stomach; how it was run: as §2

Row | SMILES | Reduction (Canis familiaris [1]) | Reduction (Canis familiaris [2]) | Reduction (Rattus norvegicus [3]) | also measured
1 | CNC(=O)N(C)C1c2cc(F)ccc2Oc2ncccc21 (stereo unspecified) | 63% | <30% | 68% | 
2 | CN(C(=O)NC(C)(C)C)C1c2ccccc2Oc2ncccc21 (stereo unspecified) | 35% | <30% | 82% | 
3 | NC(=O)NC1c2ccccc2Oc2ncccc21 (stereo unspecified) | 36% |  | 46% | 
4 | CNC(=O)N(C)C1c2cc(Cl)c(C)cc2Oc2ncccc21 (stereo unspecified) | <30% |  | 65% | 
5 | CN1CCN(C(=O)N(C)C2c3ccccc3Oc3ncccc32)CC1 (stereo unspecified) | <30% | <30% | 94% | 
6 | CNC(=O)N(C)C1c2ccccc2Oc2ccncc21 (stereo unspecified) | <30% |  | 77% | 
7 | CNC(=O)N(C)C1c2cccnc2Oc2c(F)cccc21 (stereo unspecified) | <30% |  | 35% | 
8 | CN(C(=O)N1CCOCC1)C1c2ccccc2Oc2ncccc21 (stereo unspecified) | 64% | <30% | 95% | 
9 | CNC(=O)N(C)C1c2cc([N+](=O)[O-])ccc2Oc2ncccc21 (stereo unspecified) | <30% |  | 71% | 
10 | CNC(=O)N(C)C1c2ccc(C)cc2Oc2ncccc21 (stereo unspecified) | 75% | <30% | 81% | 
11 | CNC(=O)N(C)C1c2ccccc2Oc2cccnc21 (stereo unspecified) | 38% | 34% | 37% | 
12 | CN(C(=O)N1CCCCC1)C1c2ccccc2Oc2ncccc21 (stereo unspecified) | 31% |  | 72% | 
13 | CNC(=O)N(C)C1c2ccccc2Oc2ncccc21 (stereo unspecified) | 84% | <30% |  | Reduction (Canis familiaris [4]): 69%; Reduction (Canis familiaris [5]): <30%; Reduction (Canis familiaris [6]): 79%; Reduction (Canis familiaris [7]): <30%; Reduction (Canis familiaris [8]): 58%; inhibition in vivo at 10 mg/kg (Rattus norvegicus [9]): 89%; inhibition in vivo at 30 mg/kg (Rattus norvegicus [10]): 100%; inhibition in vivo at 3 mg/kg (Rattus norvegicus [11]): 51%
14 | CNC(=O)NC1c2ccccc2Oc2ncccc21 (stereo unspecified) | 31% |  | 54% | 
15 | CNC(=O)N(C)C1c2cc(C)ccc2Oc2ncccc21 (stereo unspecified) | 62% | <30% | 71% | 
16 | CN(C(N)=O)C1c2ccccc2Oc2ncccc21 (stereo unspecified) | 30% |  | 70% | 
17 | CNC(=O)N(C)C1c2ccc(OC)cc2Oc2ncccc21 (stereo unspecified) | 54% | <30% | 60% | 
18 | CNC(=O)N(C)C1c2cccnc2Oc2cccc(C(F)(F)F)c21 (stereo unspecified) | <30% |  | 71% | 
19 | CN(C(=O)Nc1ccccc1)C1c2ccccc2Oc2ncccc21 (stereo unspecified) | 55% | <30% | 45% | 
20 | CNC(=O)N(C)C1c2cccnc2Oc2c(Cl)cccc21 (stereo unspecified) | <30% |  | 60% | 
21 | CN(C)C(=O)N(C)C1c2ccccc2Oc2ncccc21 (stereo unspecified) | <30% |  | 96% | inhibition in vivo at 20 mg/kg (Rattus norvegicus [12]): 100%
22 | CN(C)C(=O)NC1c2ccccc2Oc2ncccc21 (stereo unspecified) | 35% | <30% | 95% | inhibition in vivo at 30 mg/kg (Rattus norvegicus [10]): 74%
23 | CNC(=O)N(C)C1c2ccc(C(F)(F)F)cc2Oc2ncccc21 (stereo unspecified) | <30% |  | 46% | 
24 | CNC(=O)N(C)C1c2ccccc2S(=O)(=O)c2ncccc21 (stereo unspecified) | <30% |  | <30% | 
25 | CNC(=O)N(C)C1c2cc(C(=O)OC)ccc2Oc2ncccc21 (stereo unspecified) | <30% |  | <30% | 
26 | CNC(=O)N(C)C1c2cc(CO)ccc2Oc2ncccc21 (stereo unspecified) | <30% |  | <30% | 
27 | CNC(=O)N(C)C1c2cc(OC)ccc2Oc2ncccc21 (stereo unspecified) | 51% | <30% | 59% | 
28 | CNC(=O)N(C)C1c2ccccc2Sc2ncccc21 (stereo unspecified) | 80% | <30% | 96% | Reduction (Canis familiaris [5]): <30%; Reduction (Canis familiaris [6]): 97%; Reduction (Canis familiaris [7]): 62%; Reduction (Canis familiaris [8]): 78%; Reduction (Canis familiaris [13]): <30%; Reduction (Canis familiaris [14]): 78%; inhibition in vivo at 10 mg/kg (Rattus norvegicus [9]): 68%; inhibition in vivo at 30 mg/kg (Rattus norvegicus [10]): 100%; inhibition in vivo at 3 mg/kg (Rattus norvegicus [11]): 0%
29 | CN/C(=N\CCSCc1nc[nH]c1C)NC#N [CIMETIDINE] | 84% | 86% | 74% | inhibition in vivo at 10 mg/kg (Rattus norvegicus [9]): 67%
